The values that follow come from article PMC3086571 (Organometallics, 2011).

Where only a bound is given, the exact number is not on record here.

The test system of data set [1] is A549 cells (nonsmall cell lung carcinoma). Put plainly: MTT cytotoxicity assay, A549. The format is cell-based. Conditions: Homo sapiens, A549, 96 h, read-out: IC50 A549. An outline of the steps: (§1)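 Adherent monolayers grown in supplemented MEM with 10% heat-inactivated FBS at 37 °C, 5% CO2. Cells were trypsinised and seeded at 4 × 10^3 (A549), 1.5 × 10^3 (CH1) or 2.5 × 10^3 (SW480) per well, then left 24 h. Compound dilutions in complete medium were applied for 96 h. MTT was added for 4 h and formazan dissolved in DMSO; OD read at 550/690 nm versus untreated controls. IC50 was interpolated from the curves; ≥3 independent experiments, triplicates.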

Data set [2] concerns CH1 cells (ovarian carcinoma). Put plainly: MTT cytotoxicity assay, CH1. The format is cell-based, human. As to conditions: for IC50: Homo sapiens, CH1, 96 h, read-out: IC50 CH1; for capacity of inhibiting tumor cell proliferation in vitro: CH1 ovarian cancer cells. An outline of the steps:
as §1
(In general: Tetrazolium assays rely on reduction of a dye to a coloured formazan, in cell work by metabolically active cells.)

In data set [3] the test system is SW480 cells (colon carcinoma). Nature of the data set: MTT cytotoxicity assay, SW480. The format is cell-based. Conditions: Homo sapiens, SW480, 96 h, read-out: IC50 SW480. The method, boiled down:
as §1

Data set [4] in a line: Aqueous stability. The format is physicochemical. Conditions: for Stability (amount of aqua complex in the solution), 1H NMR: D2O, after 18 or 24 h incubation (NMR: 18 h). The method, boiled down: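 Test compound (1−2 mg/mL) dissolved in D2O; 1H NMR spectra recorded immediately after dissolution and again after 18 h to follow chlorido-to-aqua exchange.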
A short description of data set [5]: Aqueous stability. It is filed as physicochemical. Conditions: water, 25 °C, after 18 or 24 h incubation.
In a further data set the test system is rat skeletal myoblasts. As to conditions: in vitro, preliminary; cited from earlier work.
The subject of a further data set is topoisomerase II. As to conditions: electrophoretic assay with plasmid DNA; cited from earlier work.

A word on the IC50: it is the concentration that gives 50% inhibition. With `CCn1nc(C(=O)O)c(=O)c2cc3c(cc21)OCO3` [cin-H, cinoxacin], the IC50 in data set [1], in data set [2] and in data set [3] was over 320 µM each time.

With `CC1COc2c(N3CCN(C)CC3)c(F)cc3c(=O)c(C(=O)[O-])cn1c23.Cc1ccc(C(C)C)cc1.[Cl-].[Ru+2]` (centres unmarked) [Compound 1, chlorido(η^6-p-cymene)(ofloxacinato-κ^2O,O)ruthenium(II)], in data set [2], the “capacity of inhibiting tumor cell proliferation in vitro” value is listed as “moderate”. The “sensitivity of CH1 cells relative to SW480 cells” value in data set [2] (ratio of IC50 SW480 / CH1) is “about 10 times”. In addition, the “Stability (amount of aqua complex in the solution), 1H NMR” value (shortened to “Stability … 1H NMR”) in “Aqueous stability [4]” was found to be 45%. In addition, in the data set “Aqueous stability [4]” (aqueous solution, over 24 h), the “free ligand from decomposition of the aqua species” value is “more than 40%”. In addition, in “Aqueous stability [5]”, the “Stability (amount of aqua complex in the solution), CZE-ICP-MS” value (“Stability … CZE-ICP-MS” below) worked out at 56%. For the same compound, the “cytotoxic activity in rat skeletal myoblasts” value with rat skeletal myoblasts is given as “no significant activity”. Also, the “topoisomerase II inhibition” value in the data set on topoisomerase II was “very little topoisomerase II inhibition”.

Consider `CCn1cc(C(=O)O)c(=O)c2ccc(C)nc21` [nal-H, nalidixic acid], for which the IC50 in data set [1], in data set [2] and in data set [3] was over 320 µM each time.

On to “Chlorido(η^6-p-cymene)(cinoxacinato-κ^2O,O)ruthenium(II) [Compound 3]”, for which the “capacity of inhibiting tumor cell proliferation in vitro” value in data set [2] is “inactive”. Moreover, the “Stability … 1H NMR” value in the data set “Aqueous stability [4]” is reported as 90%. For the same compound, the “Stability … CZE-ICP-MS” value in “Aqueous stability [5]” amounted to 87%.

For the compound `CC1COc2c(N3CCN(C)CC3)c(F)cc3c(=O)c(C(=O)O)cn1c23` (centres unmarked) [oflo-H, ofloxacin, reference compound], the half-inhibitory concentration (IC50) in data set [1], in data set [2] and in data set [3] was over 320 µM each time. For the same compound, the “topoisomerase II inhibition” value in the data set with topoisomerase II is listed as “very little topoisomerase II inhibition”.

Regarding “Chlorido(η^6-p-cymene)(nalidixicato-κ^2O,O)ruthenium(II) [Compound 2]”, in data set [2], the “capacity of inhibiting tumor cell proliferation in vitro” value is “inactive”. Besides, in “Aqueous stability [4]”, the “Stability … 1H NMR” value was 94%. In addition, in the data set “Aqueous stability [5]”, the “Stability … CZE-ICP-MS” value was determined as 93%.
